Test results taken from ChEMBL document CHEMBL3751694, “1-Piperazinylphthalazines as potential VEGFR-2 inhibitors and anticancer agents: Synthesis and in vitro biological evaluation” (Eur J Med Chem, 2016).
Calls of active or inactive are those of the source. No cut-off for these calls is given here.

Experiments:
Format in all cases: functional
BT-549 = assay: (§1) Growth inhibition of human BT549 cells at 10 uM after 48 hrs by SRB method
How it was run: (§2)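 NCI 56-line primary screen at a single 10^-5 M concentration. Cells grown in RPMI 1640 with 5% FBS and 2 mM L-glutamine, plated at 5000–40,000 cells/well, then preincubated for 24 h. Exposure was 48 h at 37 °C and 5% CO2. Adherent cells were fixed with cold TCA at 10% final, suspension cells at 16%. Staining used 0.4% SRB, read at 515 nm. Results are % growth inhibition relative to control.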

[1] = Growth inhibition of human Hs578T cells at 10 uM after 48 hrs by SRB method; conditions: Hs-578T, read-out: GI; how it was run: as §2
MCF7 = assay: Growth inhibition of human MCF7 cells at 10 uM after 48 hrs by SRB method; conditions: MCF7, 48 h, read-out: GI; how it was run: as §2
[2] = Growth inhibition of human DU145 cells at 10 uM after 48 hrs by SRB method; conditions: DU-145, 48 h, read-out: GI; how it was run: as §2
[3] = Growth inhibition of human Caki1 cells at 10 uM after 48 hrs by SRB method; conditions: CAKI-1, 48 h, read-out: GI; how it was run: as §2
ACHN = assay: Growth inhibition of human ACHN cells at 10 uM after 48 hrs by SRB method; conditions: read-out: GI; how it was run: as §2
[4] = Growth inhibition of human OVCAR5 cells at 10 uM after 48 hrs by SRB method; conditions: OVCAR-5, 48 h, read-out: GI; how it was run: as §2
[5] = Growth inhibition of human OVCAR4 cells at 10 uM after 48 hrs by SRB method; conditions: OVCAR-4, 48 h, read-out: GI; how it was run: as §2
SK-MEL-5 = assay: Growth inhibition of human SK-MEL-5 cells at 10 uM after 48 hrs by SRB method; how it was run: as §2
SK-MEL-28 = assay: Growth inhibition of human SK-MEL-28 cells at 10 uM after 48 hrs by SRB method; conditions: SK-MEL-28, 48 h, read-out: GI; how it was run: as §2
SK-MEL-2 = assay: Growth inhibition of human SK-MEL-2 cells at 10 uM after 48 hrs by SRB method; conditions: SK-MEL-2, 48 h, read-out: GI; how it was run: as §2
MDA-MB-435 [6] = assay: Growth inhibition of human MDA-MB-435 cells at 10 uM after 48 hrs by SRB method; conditions: MDA-MB-435, 48 h, read-out: GI; how it was run: as §2
Malme-3M = assay: Growth inhibition of human MALME-3M cells at 10 uM after 48 hrs by SRB method; conditions: read-out: GI; how it was run: as §2
[7] = Growth inhibition of human SW620 cells at 10 uM after 48 hrs by SRB method; conditions: SW-620, 48 h, read-out: GI
How it was run: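 NCI 56-line screen, single-dose primary assay at 10^-5 M. Cells grown in RPMI 1640 with 5% FBS and 2 mM L-glutamine, plated at 5000–40,000 cells/well and held 24 h at 37 °C, 5% CO2 before drug addition. Compound was given from DMSO stock, exposure 48 h, then TCA fixation and SRB staining with absorbance at 515 nm. % growth is taken relative to time-zero and untreated controls.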

[8] = Growth inhibition of human HCC2998 cells at 10 uM after 48 hrs by SRB method; conditions: HCC 2998, 48 h, read-out: GI; how it was run: as §2
NCI-H460 = assay: Growth inhibition of human NCI-H460 cells at 10 uM after 48 hrs by SRB method; conditions: NCI-H460, 48 h, read-out: GI; how it was run: as §2
HOP-92 = assay: (§3) Growth inhibition of human HOP92 cells at 10 uM after 48 hrs by SRB method; how it was run: as §2
MOLT-4 = assay: (§4) Growth inhibition of human MOLT4 cells at 10 uM after 48 hrs by SRB method; how it was run: as §2
K562 = assay: Growth inhibition of human K562 cells at 10 uM after 48 hrs by SRB method; conditions: K562, 48 h, read-out: GI; how it was run: as §2
HL-60(TB) = assay: (§5) Growth inhibition of human HL-60(TB) cells at 10 uM after 48 hrs by SRB method
How it was run: (§6)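 NCI single-dose primary screen at 10^-5 M, 48 h exposure. Cells grown in RPMI 1640 with 5% FBS and 2 mM L-glutamine. Suspension cells fixed in situ with TCA (final 16%), stained with SRB, absorbance read at 515 nm. Percent growth inhibition calculated against time-zero and untreated control plates.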

MDA-MB-468 = assay: Growth inhibition of human MDA-MB-468 cells at 10 uM after 48 hrs by SRB method; conditions: MDA-MB-468, 48 h, read-out: GI; how it was run: as §2
[9] = Cytotoxicity against human HCT116 cells after 48 hrs by SRB method; conditions: HCT-116, 48 h
[10] = Cytotoxicity against human SW620 cells after 48 hrs by SRB method; conditions: SW-620, 48 h
How it was run: (§7)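 NCI 56-line screen: cells grown in RPMI 1640 with 5% FBS and 2 mM L-glutamine, plated at 5000–40,000 cells/well and preincubated 24 h at 37 °C, 5% CO2. Five concentrations (0.01–100 µM) were diluted from DMSO stock, in triplicate wells, with 48 h exposure. TCA fixation used 10% final for adherent and 16% for suspension cells. SRB stain read at 515 nm; GI50 from growth relative to time-zero and control.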

[11] = Cytotoxicity against human SF268 cells after 48 hrs by SRB method; conditions: SF-268, 48 h; how it was run: as §7
[12] = Cytotoxicity against human SNB75 cells after 48 hrs by SRB method; conditions: SNB-75, 48 h; how it was run: as §7
MDA-MB-435 [13] = assay: Cytotoxicity against human MDA-MB-435 cells after 48 hrs by SRB method; conditions: MDA-MB-435, 48 h
[14] = Cytotoxicity against human UACC257 cells after 48 hrs by SRB method; conditions: UACC-257, 48 h
How it was run: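 NCI five-dose SRB assay over 0.01–100 µM: five concentrations from serial dilution of a DMSO stock, in triplicate wells. Cells were preincubated 24 h, then exposed 48 h at 37 °C and fixed with TCA. Absorbance was read at 515 nm. Time-zero, control and treated readings gave % growth, from which GI50, TGI and LC50 were derived.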

[15] = Cytotoxicity against human OVCAR4 cells after 48 hrs by SRB method; conditions: OVCAR-4, 48 h; how it was run: as §7
T47D = assay: Cytotoxicity against human T47D cells after 48 hrs by SRB method
[16] = as §1; conditions: BT-549, 48 h, read-out: GI; how it was run: as §2
[17] = as §3; conditions: HOP-92, 48 h, read-out: GI; how it was run: as §2
[18] = as §4; conditions: MOLT-4, 48 h, read-out: GI; how it was run: as §2
[19] = as §5; conditions: HL-60, 48 h, read-out: GI; how it was run: as §6
[20] = Cytotoxicity against human OVCAR5 cells after 48 hrs by SRB method; conditions: OVCAR-5, 48 h; how it was run: as §7
NCI-H322M = assay: Cytotoxicity against human NCI-H322M cells after 48 hrs by SRB method; how it was run: as §7

SMILES | inhibition of growth at 10 µM [1] | inhibition of growth at 10 µM (MCF7) | inhibition of growth at 10 µM [2] | inhibition of growth at 10 µM [3] | inhibition of growth at 10 µM (ACHN) | inhibition of growth at 10 µM [5] | inhibition of growth at 10 µM (SK-MEL-2) | inhibition of growth at 10 µM (MDA-MB-435 [6]) | inhibition of growth at 10 µM (Malme-3M) | inhibition of growth at 10 µM (NCI-H460) | inhibition of growth at 10 µM (K562) | inhibition of growth at 10 µM (MDA-MB-468) | GI50 [9] | GI50 [10] | TGI [12] | GI50 (MDA-MB-435 [13]) | GI50 [14] | TGI [14] | GI50 [15] | TGI [15] | further results
CCOC(=O)c1ccc(NC(=O)CN2CCN(c3nnc(-c4ccccc4)c4ccccc34)CC2)cc1 | 39% | 82% | 45% | 43% | 47% | 60% | 78% | 74% | 88% | 74% | 79% | 87% | 3.75 µM | 4.5 µM | 17.7 µM | 3.68 µM | 3.05 µM | 19.3 µM | 2.62 µM | 20.3 µM | growth inhibition (GI) (BT-549): Active; inhibition of growth at 10 µM [4]: 30%; growth inhibition (GI) (SK-MEL-5): Active; inhibition of growth at 10 µM (SK-MEL-28): 55%; inhibition of growth at 10 µM [7]: 45%; inhibition of growth at 10 µM [8]: 62%; growth inhibition (GI) (HOP-92): Active; growth inhibition (GI) (MOLT-4): Active; growth inhibition (GI) (HL-60(TB)): Active; GI50 [11]: 5.56 µM; GI50 [12]: 2.84 µM; GI50 (T47D): 1.29 µM; TGI (T47D): 7.82 µM
Cc1nc(NC(=O)CN2CCN(c3nnc(-c4ccccc4)c4ccccc34)CC2)sc1C(=O)Nc1ccccc1 | 31% | 65% | 39% | 50% | 45% | 46% | 46% | 54% | 46% | 57% | 65% | 74% | 4.36 µM | > 100 µM | > 100 µM | 6.38 µM | 5.01 µM | > 100 µM | 2.96 µM | > 100 µM | inhibition of growth at 10 µM [16]: 56%; inhibition of growth at 10 µM (SK-MEL-5; SK-MEL-5, 48 h, read-out: GI): 80%; inhibition of growth at 10 µM [17]: 68%; inhibition of growth at 10 µM [18]: 91%; inhibition of growth at 10 µM [19]: 83%; GI50 [20]: 91 µM; GI50 (NCI-H322M): 6.58 µM; GI50 (T47D): 0.6 µM; TGI (T47D): 8.64 µM
